Measured values collected from several papers.
Each line is one published result; the experiments were not run side by side. pEC50, pIC50, pKd, pKi: −log10 of the molar value.
ADRA2B: Alpha-2B adrenergic receptor (ADRA2B, Homo sapiens, UniProt P18089)
PIK3CG: Phosphatidylinositol 4,5-bisphosphate 3-kinase catalytic subunit gamma isoform (PIK3CG, Homo sapiens, UniProt P48736)

SMILES	target	read-out	action	technique	pH	quantity	value
Cn1ccc(-c2ccc(-c3cc(C(=O)O)cc4cc(-c5ccc(C(F)(F)F)cc5)ccc34)cc2)n1	Sigma intracellular receptor 2 (TMEM97, Homo sapiens, UniProt Q5BJF2)	cell-free assay		radioligand		pKi	5.72
Cc1cc(Oc2ncccc2CN2CCN(c3ccc(Br)cc3)CC2)ccc1-c1c(C)c(=O)[nH]c(=O)n1C	ADRA2B	ligand displacement		radioligand		pKi	6.90
NC(=O)C1CN(C(=O)CCl)c2ccccc2O1 (centres unmarked)	Creatine kinase U-type, mitochondrial (CKMT1A, Homo sapiens, UniProt P12532)	binding		MST		pKd	4.89
CCC(C(=O)N1C(=O)C(=Nc2ccc(Cl)cc2Br)c2ccccc21)c1ccccc1 (centres unmarked)	PIK3CG	enzyme activity	inhibitor	ADP detection		pIC50	7.55
COc1ccc(-c2cc(=O)c3cccc(Nc4ncc5cc(C(=O)N(C)C)n(C6CCCC6)c5n4)c3o2)cc1	PIK3CG	enzyme activity	inhibitor	radiometric		pIC50	< 5.00
Cc1cc(Oc2ncccc2CN2CCN(c3ccccc3C)CC2)ccc1-c1c(C)c(=O)[nH]c(=O)n1C	ADRA2B	ligand displacement		radioligand		pKi	7.55
Cc1cccc(N=C2C(=O)N(Cc3ccccc3)c3ccccc32)c1	PIK3CG	enzyme activity	inhibitor	ADP detection		pIC50	9.35
COc1cc(-c2noc(C3CNc4cnn(C)c4C3)n2)cc(Cl)c1OC (centres unmarked)	FBXW7 (Homo sapiens, UniProt Q969H0)	binding		SPR		pKd	< 4.06
Nc1ncnc2c1ncn2C1CCCC1	Inositol-tetrakisphosphate 1-kinase (Homo sapiens, UniProt Q13572)	binding		ITC	pH 7.2	pKd	7.28
Cc1cc(Oc2ncccc2CN2CCN(C(c3ccccc3)c3ccccc3)CC2)ccc1-c1c(C)c(=O)[nH]c(=O)n1C	ADRA2B	ligand displacement		radioligand		pKi	6.76
CC(C)c1cccc(C(C)C)c1N=C1C(=O)N(Cc2ccc(Br)cc2)c2ccccc21	PIK3CG	enzyme activity	inhibitor	ADP detection		pIC50	8.39
CC(C)C[C@H](NC(=O)[C@H](CC(C)C)NC(=O)[C@H](Cc1c[nH]c2ccccc12)NC(=O)[C@H](CCC(N)=O)NC(=O)[C@@H](NC(=O)[C@H](Cc1ccccc1)NC(=O)[C@H](CC(=O)O)NC(=O)[C@H](CCC(N)=O)NC(=O)[C@H](C)NC(=O)[C@H](C)NC(=O)[C@H](CCCNC(=N)N)NC(=O)[C@H](CCC(=O)O)NC(=O)[C@H](CC(=O)O)NC(=O)[C@H](CC(C)C)NC(=O)[C@H](Cc1ccc(O)cc1)NC(=O)[C@H](CCCCN)NC(=O)[C@H](CO)NC(=O)[C@H](Cc1ccc(O)cc1)NC(=O)[C@H](CC(=O)O)NC(=O)[C@H](CO)NC(=O)[C@@H](NC(=O)[C@H](Cc1ccccc1)NC(=O)[C@@H](NC(=O)CNC(=O)[C@H](CCC(N)=O)NC(=O)C(C)(C)NC(=O)[C@@H](N)Cc1c[nH]cn1)[C@@H](C)O)[C@@H](C)O)C(C)C)C(=O)N[C@@H](CC(=O)O)C(=O)NCC(=O)NCC(=O)N1CCC[C@H]1C(=O)N[C@@H](CO)C(=O)N[C@@H](CC(C)C)C(=O)N[C@@H](CCCNC(=N)N)C(=O)N[C@@H](Cc1c[nH]cn1)C(=O)N[C@@H](Cc1ccc(O)cc1)C(=O)N[C@@H](CC(C)C)C(=O)N[C@@H](CC(N)=O)C(=O)N[C@@H](CC(C)C)C(=O)N[C@H](C(=O)N[C@H](C(=O)N[C@@H](CCCNC(=N)N)C(=O)N[C@@H](CCC(N)=O)C(=O)N[C@@H](CCCNC(=N)N)C(=O)N[C@@H](Cc1ccc(O)cc1)C(N)=O)[C@@H](C)O)C(C)C	Neuropeptide Y receptor type 2 (NPY2R, Homo sapiens, UniProt P49146)	reporter gene	agonist	luciferase		pEC50	9.40
CC(C)c1cccc(C(C)C)c1N=C1C(=O)Nc2ccccc21	PIK3CG	enzyme activity	inhibitor	ADP detection		pIC50	7.90
Cc1cc(Oc2ncccc2CN2CCN(c3ccccn3)CC2)ccc1-c1c(C)c(=O)[nH]c(=O)n1C	ADRA2B	ligand displacement		radioligand		pKi	6.57
